The record followed here is ChEMBL document CHEMBL3232963, “Discovery of a potent and selective α3β4 nicotinic acetylcholine receptor antagonist from an α-conotoxin synthetic combinatorial library” (J Med Chem, 2014).

Assay type in all cases: cell-based
The target of assay [1] is Neuronal acetylcholine receptor; alpha3/beta4 (Rattus norvegicus, UniProt P04757+P12392). Nature of the assay: Antagonist activity at rat alpha3beta4 nAChR expressed in HEK293 cells assessed as inhibition of epibatadine-induced effect after 30 mins by fluorescent membrane potential assay. An outline of the steps: (§1)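 Stably transfected HEK293 lines (KXα3β4R2, KXα3β2R2, KXα4β2R2; rat subunits) grown in DMEM/10% FBS with G-418, plated 24 h before assay. Cells washed with HBSS, peptide added, then membrane potential blue dye, 30 min at 37 °C. Fluorescence (ex 565/em 530 nm) read up to 60 s after epibatidine to 0.1 μM. IC50 from maximal responses across concentrations; n = 4.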
Chain of Neuronal acetylcholine receptor; alpha3/beta4 (P04757 whole entry): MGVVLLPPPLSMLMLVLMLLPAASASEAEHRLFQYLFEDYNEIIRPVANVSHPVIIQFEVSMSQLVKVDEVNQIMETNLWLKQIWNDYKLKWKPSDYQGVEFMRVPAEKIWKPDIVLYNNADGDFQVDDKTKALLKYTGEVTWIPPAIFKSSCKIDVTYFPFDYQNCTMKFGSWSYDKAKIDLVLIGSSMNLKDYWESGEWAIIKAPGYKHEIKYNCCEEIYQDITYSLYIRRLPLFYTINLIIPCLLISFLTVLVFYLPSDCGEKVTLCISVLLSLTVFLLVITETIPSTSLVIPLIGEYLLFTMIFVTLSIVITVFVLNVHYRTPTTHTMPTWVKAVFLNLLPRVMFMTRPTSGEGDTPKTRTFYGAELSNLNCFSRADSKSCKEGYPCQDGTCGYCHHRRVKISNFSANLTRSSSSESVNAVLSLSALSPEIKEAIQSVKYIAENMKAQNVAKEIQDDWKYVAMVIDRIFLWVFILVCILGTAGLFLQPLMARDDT
Chain of Neuronal acetylcholine receptor; alpha3/beta4 (P12392 whole entry): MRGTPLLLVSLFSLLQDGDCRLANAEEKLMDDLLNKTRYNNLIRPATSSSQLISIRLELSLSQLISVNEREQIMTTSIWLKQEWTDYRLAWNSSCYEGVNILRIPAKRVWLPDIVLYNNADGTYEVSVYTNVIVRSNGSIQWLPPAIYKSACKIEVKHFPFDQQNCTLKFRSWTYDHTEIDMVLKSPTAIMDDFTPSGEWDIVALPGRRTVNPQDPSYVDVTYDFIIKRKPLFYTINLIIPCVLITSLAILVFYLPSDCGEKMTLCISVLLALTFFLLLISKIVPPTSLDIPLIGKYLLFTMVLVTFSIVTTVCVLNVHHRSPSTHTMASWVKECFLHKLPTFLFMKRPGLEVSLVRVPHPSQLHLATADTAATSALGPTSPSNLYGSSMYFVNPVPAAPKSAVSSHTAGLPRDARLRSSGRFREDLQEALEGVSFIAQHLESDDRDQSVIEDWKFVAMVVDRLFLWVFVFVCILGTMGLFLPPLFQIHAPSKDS

The target of assay [2] is Neuronal acetylcholine receptor; alpha4/beta2 (Rattus norvegicus, UniProt P09483+P12390). Nature of the assay: Antagonist activity at rat alpha4beta2 nAChR expressed in HEK293 cells assessed as inhibition of epibatadine-induced effect after 30 mins by fluorescent membrane potential assay. The essentials: as §1
Chain of Neuronal acetylcholine receptor; alpha4/beta2 (P09483 whole entry): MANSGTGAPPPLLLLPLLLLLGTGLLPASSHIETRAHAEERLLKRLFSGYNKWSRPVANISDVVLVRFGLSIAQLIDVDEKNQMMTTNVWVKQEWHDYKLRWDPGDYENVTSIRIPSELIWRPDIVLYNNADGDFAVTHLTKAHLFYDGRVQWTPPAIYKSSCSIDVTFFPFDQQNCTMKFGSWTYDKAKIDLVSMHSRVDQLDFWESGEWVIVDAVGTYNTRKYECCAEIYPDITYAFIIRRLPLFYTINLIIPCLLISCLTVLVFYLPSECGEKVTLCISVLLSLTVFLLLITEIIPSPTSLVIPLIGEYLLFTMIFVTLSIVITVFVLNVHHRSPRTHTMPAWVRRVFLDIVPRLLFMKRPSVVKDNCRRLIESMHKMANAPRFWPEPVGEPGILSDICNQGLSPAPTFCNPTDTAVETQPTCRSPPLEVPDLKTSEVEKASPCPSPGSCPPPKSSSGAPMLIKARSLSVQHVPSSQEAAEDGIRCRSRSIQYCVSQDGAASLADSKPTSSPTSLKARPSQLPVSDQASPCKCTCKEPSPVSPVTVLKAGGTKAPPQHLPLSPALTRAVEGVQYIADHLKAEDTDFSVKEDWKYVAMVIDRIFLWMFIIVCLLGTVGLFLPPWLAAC
Chain of Neuronal acetylcholine receptor; alpha4/beta2 (P12390 whole entry): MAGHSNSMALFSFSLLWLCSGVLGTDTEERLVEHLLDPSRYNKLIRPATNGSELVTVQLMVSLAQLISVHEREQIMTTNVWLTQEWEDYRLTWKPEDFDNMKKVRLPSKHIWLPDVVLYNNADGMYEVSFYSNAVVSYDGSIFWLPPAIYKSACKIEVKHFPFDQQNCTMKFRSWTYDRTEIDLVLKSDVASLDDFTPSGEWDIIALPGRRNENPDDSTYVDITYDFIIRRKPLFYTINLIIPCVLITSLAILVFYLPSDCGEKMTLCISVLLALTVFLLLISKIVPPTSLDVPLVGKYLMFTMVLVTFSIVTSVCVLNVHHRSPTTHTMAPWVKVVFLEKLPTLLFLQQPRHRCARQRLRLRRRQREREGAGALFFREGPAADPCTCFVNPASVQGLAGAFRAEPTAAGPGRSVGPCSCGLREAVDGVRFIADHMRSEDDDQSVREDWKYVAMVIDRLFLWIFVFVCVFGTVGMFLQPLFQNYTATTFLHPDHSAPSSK
Assay [3] addresses Neuronal acetylcholine receptor; alpha3/beta2 (Rattus norvegicus, UniProt P04757+P12390). Nature of the assay: Antagonist activity at rat alpha3beta2 nAChR expressed in HEK293 cells assessed as inhibition of epibatadine-induced effect after 30 mins by fluorescent membrane potential assay. An outline of the steps: as §1
The target of assay [4] is Neuronal acetylcholine receptor; alpha3/beta4 (Rattus norvegicus) (UniProt P04757+P12392). Kind of assay: Antagonist activity at rat alpha3beta4 nAChR expressed in HEK293 cells assessed as inhibition of epibatadine-induced effect at 10 uM after 30 mins by fluorescent membrane potential assay relative to mecamylamine. An outline of the steps: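 Rat α3β4 nAChR stably expressed in HEK293 cells; crude, SPE-desalted individual peptides tested at 10 μM in HBSS with membrane potential blue dye, 30 min at 37 °C. Fluorescence change read after epibatidine (0.1 μM). Percent inhibition set against 10 μM mecamylamine taken as 100%.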

Each structure is given as a SMILES string. Numbered stars: 1 amine (or outer) side, 2 acyl side, 3 side chain; on linkers, the order of the positions; unused ones are H or OH. Bridge positions count the residues as written; N and C are the ends. Square brackets hold non-standard residues; d marks the D form. Peptide text beside a SMILES is read from it. X1 = O=C([C@H](CC1C=Nc2ccccc21)N[*:1])[*:2]; Nle = CCCC[C@H](N)C(=O)O; Nva = CCC[C@H](N)C(=O)O; Abu = CC[C@H](N)C(=O)O

Chain of Neuronal acetylcholine receptor; alpha3/beta2 (P04757 whole entry): as the sequence (P04757 whole entry) above
Chain of Neuronal acetylcholine receptor; alpha3/beta2 (P12390 whole entry): as the sequence (P12390 whole entry) above

In general, IC50 refers to the midpoint of a concentration-inhibition curve. As usually defined, the inhibition is the drop in the measured response relative to a control, in per cent. Consider `CCCC[C@@H]1NC(=O)[C@H](CC)NC(=O)[C@H]([C@H](C)CC)NC(=O)[C@@H]2CSSC[C@H](NC(=O)CN)C(=O)N[C@@H](CSSC[C@@H](C(=O)O)NC(=O)[C@H](Cc3ccc(O)cc3)NC1=O)C(=O)N[C@@H](CO)C(=O)N[C@@H](Cc1cnc[nH]1)C(=O)N1CCC[C@H]1C(=O)N[C@@H](CC)C(=O)N2`, for which the half-maximal inhibitory concentration (IC50) in assay [1] was 0.463 µM; in assay [2], over 10 µM; in assay [3], over 10 µM. For the same molecule, in assay [4], the inhibition turned out to be 110%.
For the molecule `CCC[C@@H]1NC(=O)[C@H](CC)NC(=O)[C@H]([C@H](C)CC)NC(=O)[C@@H]2CSSC[C@H](NC(=O)CN)C(=O)N[C@@H](CSSC[C@@H](C(=O)O)NC(=O)[C@H](Cc3ccc(O)cc3)NC1=O)C(=O)N[C@@H](CO)C(=O)N[C@@H](Cc1cnc[nH]1)C(=O)N1CCC[C@H]1C(=O)N[C@@H](CC)C(=O)N2`, the IC50 is 1.93 µM in assay [1], over 10 µM in assay [2] and over 10 µM in assay [3]. For the same molecule, in assay [4], the inhibition is 84.5%.
Consider `CCCC[C@@H]1NC(=O)[C@H](CC)NC(=O)[C@H](Cc2ccccc2)NC(=O)[C@@H]2CSSC[C@H](NC(=O)CN)C(=O)N[C@@H](CSSC[C@@H](C(=O)O)NC(=O)[C@H](Cc3ccc(O)cc3)NC1=O)C(=O)N[C@@H](CO)C(=O)N[C@@H](Cc1cnc[nH]1)C(=O)N1CCC[C@H]1C(=O)N1CCC[C@H]1C(=O)N2` (H-GCCSHPPCF[Abu][Nle]YC-OH; disulfide 2-8, 3-13), for which the concentration for half-maximal inhibition (IC50) in assay [1] was 0.469 µM; in assay [2], over 10 µM; in assay [3], over 10 µM. In assay [4], the inhibition worked out at 106%.
For the molecule `CCCC[C@@H]1NC(=O)[C@H](Cc2c[nH]c3ccccc23)NC(=O)[C@H](Cc2ccccc2)NC(=O)[C@@H]2CSSC[C@H](NC(=O)CN)C(=O)N[C@@H](CSSC[C@@H](C(=O)O)NC(=O)[C@H](Cc3ccc(O)cc3)NC1=O)C(=O)N[C@@H](CO)C(=O)N[C@@H](Cc1cnc[nH]1)C(=O)N1CCC[C@H]1C(=O)N[C@@H](CC)C(=O)N2` (H-GCCSHP[Abu]CFW[Nle]YC-OH; disulfide 2-8, 3-13), the IC50 in assay [1] is 1.73 µM; in assay [2], over 10 µM; in assay [3] it was over 10 µM. Further, the inhibition in assay [4] came out at 101%.
As for `CCCC[C@@H]1NC(=O)[C@H](CC)NC(=O)[C@H](Cc2ccccc2)NC(=O)[C@@H]2CSSC[C@H](NC(=O)CN)C(=O)N[C@@H](CSSC[C@@H](C(=O)O)NC(=O)[C@H](Cc3ccc(O)cc3)NC1=O)C(=O)N[C@@H](CO)C(=O)N[C@@H](Cc1cnc[nH]1)C(=O)N1CCC[C@H]1C(=O)N[C@@H](CC)C(=O)N2` (H-GCCSHP[Abu]CF[Abu][Nle]YC-OH; disulfide 2-8, 3-13), the figures for the IC50 in assay [1], in assay [2] and in assay [3] were 0.307 µM, over 10 µM and over 10 µM, respectively. Further, in assay [4], the inhibition worked out at 110%.
In the case of `CCCC[C@@H]1NC(=O)[C@H](CO)NC(=O)[C@@H]2CSSC[C@@H](C(=O)O)NC(=O)[C@H](Cc3ccc(O)cc3)NC(=O)[C@H](CCC)NC(=O)[C@H](Cc3c[nH]c4ccccc34)NC(=O)[C@H](Cc3ccccc3)NC(=O)[C@H](CSSC[C@H](NC(=O)CN)C(=O)N2)NC(=O)[C@@H]2CCCN2C(=O)[C@@H]2CCCN2C1=O` (H-GCCS[Nle]PPCFW[Nva]YC-OH; disulfide 2-8, 3-13), the inhibition in assay [4] was 61.6%.
For the molecule `CCCC[C@@H]1NC(=O)[C@H](CC)NC(=O)[C@H](Cc2ccccc2)NC(=O)[C@@H]2CSSC[C@H](NC(=O)CN)C(=O)N[C@@H](CSSC[C@@H](C(=O)O)NC(=O)[C@@H]3CCCN3C1=O)C(=O)N[C@@H](CO)C(=O)N[C@@H](CCCC)C(=O)N1CCC[C@H]1C(=O)N1CCC[C@H]1C(=O)N2` (H-GCCS[Nle]PPCF[Abu][Nle]PC-OH; disulfide 2-8, 3-13), in assay [4], the inhibition came to 54.6%.
With `CCCC[C@@H]1NC(=O)[C@H](CC)NC(=O)[C@H](Cc2ccccc2)NC(=O)[C@@H]2CSSC[C@H](NC(=O)CN)C(=O)N[C@@H](CSSC[C@@H](C(=O)O)NC(=O)[C@H](Cc3ccc(O)cc3)NC1=O)C(=O)N[C@@H](CO)C(=O)N[C@@H](CCCC)C(=O)N1CCC[C@H]1C(=O)N1CCC[C@H]1C(=O)N2` (H-GCCS[Nle]PPCF[Abu][Nle]YC-OH; disulfide 2-8, 3-13), the values for the 50% inhibitory concentration (IC50) in assay [1], in assay [2] and in assay [3] were 0.397 µM, over 10 µM and over 10 µM, respectively. For the same molecule, the inhibition in assay [4] was determined as 107%.
Consider `CCCC[C@@H]1NC(=O)[C@H](CO)NC(=O)[C@@H]2CSSC[C@@H](C(=O)O)NC(=O)[C@@H]3CCCN3C(=O)[C@H](CCC)NC(=O)[C@H](CC)NC(=O)[C@H](Cc3ccccc3)NC(=O)[C@H](CSSC[C@H](NC(=O)CN)C(=O)N2)NC(=O)[C@@H]2CCCN2C(=O)[C@@H]2CCCN2C1=O` (H-GCCS[Nle]PPCF[Abu][Nva]PC-OH; disulfide 2-8, 3-13), for which the inhibition in assay [4] turned out to be 35.7%.
On the same count and under the same terms, in the case of `CCCC[C@@H]1NC(=O)[C@H](Cc2c[nH]c3ccccc23)NC(=O)[C@H](Cc2ccccc2)NC(=O)[C@@H]2CSSC[C@H](NC(=O)CN)C(=O)N[C@@H](CSSC[C@@H](C(=O)O)NC(=O)[C@H](Cc3ccc(O)cc3)NC1=O)C(=O)N[C@@H](CO)C(=O)N[C@@H](CCCC)C(=O)N1CCC[C@H]1C(=O)N[C@@H](CC)C(=O)N2` (H-GCCS[Nle]P[Abu]CFW[Nle]YC-OH; disulfide 2-8, 3-13) it was 76%.
For `CCCC[C@@H]1NC(=O)[C@H](CO)NC(=O)[C@@H]2CSSC[C@@H](C(=O)O)NC(=O)[C@@H]3CCCN3C(=O)[C@H](CCC)NC(=O)[C@H](Cc3c[nH]c4ccccc34)NC(=O)[C@H](Cc3ccccc3)NC(=O)[C@H](CSSC[C@H](NC(=O)CN)C(=O)N2)NC(=O)[C@H](CC)NC(=O)[C@@H]2CCCN2C1=O` (H-GCCS[Nle]P[Abu]CFW[Nva]PC-OH; disulfide 2-8, 3-13), the inhibition in assay [4] amounted to 41.1%.
In the case of `CCCC[C@@H]1NC(=O)[C@H](CO)NC(=O)[C@@H]2CSSC[C@@H](C(=O)O)NC(=O)[C@H](Cc3ccc(O)cc3)NC(=O)[C@H](CCC)NC(=O)[C@H](Cc3c[nH]c4ccccc34)NC(=O)[C@H](Cc3ccccc3)NC(=O)[C@H](CSSC[C@H](NC(=O)CN)C(=O)N2)NC(=O)[C@H](CC)NC(=O)[C@@H]2CCCN2C1=O` (H-GCCS[Nle]P[Abu]CFW[Nva]YC-OH; disulfide 2-8, 3-13), the inhibition in assay [4] is 67.9%.
Turning to `CCCC[C@@H]1NC(=O)[C@H](CC)NC(=O)[C@H](Cc2ccccc2)NC(=O)[C@@H]2CSSC[C@H](NC(=O)CN)C(=O)N[C@@H](CSSC[C@@H](C(=O)O)NC(=O)[C@@H]3CCCN3C1=O)C(=O)N[C@@H](CO)C(=O)N[C@@H](CCCC)C(=O)N1CCC[C@H]1C(=O)N[C@@H](CC)C(=O)N2` (H-GCCS[Nle]P[Abu]CF[Abu][Nle]PC-OH; disulfide 2-8, 3-13), the inhibition in assay [4] was 36.6%.
Turning to `CCCC[C@@H]1NC(=O)[C@H](CC)NC(=O)[C@H](Cc2ccccc2)NC(=O)[C@@H]2CSSC[C@H](NC(=O)CN)C(=O)N[C@@H](CSSC[C@@H](C(=O)O)NC(=O)[C@H](Cc3ccc(O)cc3)NC1=O)C(=O)N[C@@H](CO)C(=O)N[C@@H](CCCC)C(=O)N1CCC[C@H]1C(=O)N[C@@H](CC)C(=O)N2` (H-GCCS[Nle]P[Abu]CF[Abu][Nle]YC-OH; disulfide 2-8, 3-13), the half-inhibitory concentration (IC50) is 0.31 µM in assay [1], over 10 µM in assay [2] and over 10 µM in assay [3]. Also, the inhibition in assay [4] was 106%.
As for `CCCC[C@@H]1NC(=O)[C@H](CO)NC(=O)[C@@H]2CSSC[C@@H](C(=O)O)NC(=O)[C@@H]3CCCN3C(=O)[C@H](CCC)NC(=O)[C@H](CC)NC(=O)[C@H](Cc3ccccc3)NC(=O)[C@H](CSSC[C@H](NC(=O)CN)C(=O)N2)NC(=O)[C@H](CC)NC(=O)[C@@H]2CCCN2C1=O` (H-GCCS[Nle]P[Abu]CF[Abu][Nva]PC-OH; disulfide 2-8, 3-13), the inhibition in assay [4] worked out at 40.3%.
Still for that read-out and setting: in the case of `CCCC[C@@H]1NC(=O)[C@H](CC2C=Nc3ccccc32)NC(=O)[C@H](Cc2ccccc2)NC(=O)[C@@H]2CSSC[C@H](NC(=O)CN)C(=O)N[C@@H](CSSC[C@@H](C(=O)O)NC(=O)[C@@H]3CCCN3C1=O)C(=O)N[C@@H](CO)C(=O)N[C@@H](CCCC)C(=O)N1CCC[C@H]1C(=O)N[C@@H](CC)C(=O)N2` (some centres not stated) (H-GCCS[Nle]P[Abu]CF[X1][Nle]PC-OH; disulfide 2-8, 3-13) it was 22.1%.
